Experimental data published in ChEMBL document CHEMBL1649231, “In vitro activities of panduratin A against clinical Staphylococcus strains” (2009).
≈ marks a conversion by molar mass, not a printed value.

Assays:
Assay type in all cases: functional
Staphylococcus hominis [1] = experiment: Antimicrobial activity against methicillin-resistant coagulase-negative Staphylococcus hominis assessed as resistant isolates after 24 hrs by broth microdilution method
Mammaliicoccus sciuri [2] = experiment: Antimicrobial activity against methicillin-susceptible coagulase-negative Staphylococcus sciuri assessed as resistant isolates after 24 hrs by broth microdilution method
[3] = tested on: Staphylococcus epidermidis; experiment: Antimicrobial activity against methicillin-susceptible coagulase-negative Staphylococcus epidermidis after 24 hrs by broth microdilution method
Outline: (§1)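 Clinical isolates came from blood, body fluids, genital secretions, pus or sputum, identified conventionally or by Vitek. MICs were run by CLSI M7-A6 broth microdilution in Mueller-Hinton broth with 5 × 10^5 CFU/ml inoculum. Agents were twofold serially diluted, starting from 10% DMSO. Drug-free and uninoculated controls were included. Plates were incubated aerobically at 37°C for 24 h; MIC is the lowest concentration giving no visible growth.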

Staphylococcus simulans [4] = experiment: Antimicrobial activity against methicillin-susceptible coagulase-negative Staphylococcus simulans assessed as resistant isolates after 24 hrs by broth microdilution method
[5] = tested on: Staphylococcus haemolyticus; experiment: Bactericidal activity against methicillin-susceptible coagulase-negative Staphylococcus haemolyticus after 24 hrs by plate counting method
Outline: (§2)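 Clinical staphylococcal isolates from patient body fluids, blood, genital secretions, pus or sputum; species by conventional methods or Vitek. Twofold dilutions in Mueller-Hinton broth, inoculum 5 × 10^5 CFU/ml, 37°C aerobic 24 h (CLSI M7-A6 microdilution). About 100 μl from each well without visible growth spread on MHA; 37°C 24 h. MBC = lowest concentration giving no growth on agar.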

[6] = tested on: Staphylococcus haemolyticus; experiment: Bactericidal activity against methicillin-resistant coagulase-negative Staphylococcus haemolyticus after 24 hrs by plate counting method
Staphylococcus simulans [7] = experiment: Antimicrobial activity against methicillin-susceptible coagulase-negative Staphylococcus simulans after 24 hrs by broth microdilution method; outline: as §1
[8] = tested on: Staphylococcus epidermidis; experiment: Antimicrobial activity against methicillin-resistant coagulase-negative Staphylococcus epidermidis assessed as resistant isolates after 24 hrs by broth microdilution method
[9] = tested on: Staphylococcus epidermidis; experiment: Antimicrobial activity against methicillin-susceptible coagulase-negative Staphylococcus epidermidis assessed as susceptible isolates after 24 hrs by broth microdilution method
[10] = tested on: Staphylococcus epidermidis; experiment: Antimicrobial activity against methicillin-resistant coagulase-negative Staphylococcus epidermidis after 24 hrs by broth microdilution method; outline: as §1
Mammaliicoccus sciuri [11] = experiment: Bactericidal activity against methicillin-susceptible coagulase-negative Staphylococcus sciuri after 24 hrs by plate counting method; outline: as §2
[12] = tested on: Staphylococcus haemolyticus; experiment: Antimicrobial activity against methicillin-susceptible coagulase-negative Staphylococcus haemolyticus after 24 hrs by broth microdilution method; outline: as §1
Staphylococcus simulans [13] = experiment: Antimicrobial activity against methicillin-resistant coagulase-negative Staphylococcus simulans assessed as susceptible isolates after 24 hrs by broth microdilution method
Staphylococcus hominis [14] = experiment: Antimicrobial activity against methicillin-resistant coagulase-negative Staphylococcus hominis assessed as susceptible isolates after 24 hrs by broth microdilution method
Staphylococcus aureus [15] = experiment: Antimicrobial activity against methicillin-susceptible Staphylococcus aureus assessed as resistant isolates after 24 hrs by broth microdilution method
Staphylococcus hominis [16] = experiment: Antimicrobial activity against methicillin-susceptible coagulase-negative Staphylococcus hominis assessed as susceptible isolates after 24 hrs by broth microdilution method
Staphylococcus simulans [17] = experiment: Antimicrobial activity against methicillin-resistant coagulase-negative Staphylococcus simulans assessed as resistant isolates after 24 hrs by broth microdilution method
[18] = tested on: Staphylococcus haemolyticus; experiment: Antimicrobial activity against methicillin-resistant coagulase-negative Staphylococcus haemolyticus assessed as resistant isolates after 24 hrs by broth microdilution method
Staphylococcus hominis [19] = experiment: Antimicrobial activity against methicillin-susceptible coagulase-negative Staphylococcus hominis assessed as intermediate resistant isolates after 24 hrs by broth microdilution method; conditions: pooled result: one value given for 5 cell lines, strains, targets or settings
[20] = tested on: Staphylococcus haemolyticus; experiment: Antimicrobial activity against methicillin-resistant coagulase-negative Staphylococcus haemolyticus assessed as intermediate resistant isolates after 24 hrs by broth microdilution method
[21] = tested on: Staphylococcus epidermidis; experiment: Antimicrobial activity against methicillin-resistant coagulase-negative Staphylococcus epidermidis assessed as intermediate resistant isolates after 24 hrs by broth microdilution method
Staphylococcus aureus [22] = experiment: Antimicrobial activity against methicillin-susceptible Staphylococcus aureus after 24 hrs by broth microdilution method; outline: as §1
Mammaliicoccus sciuri [23] = experiment: Antimicrobial activity against methicillin-resistant coagulase-negative Staphylococcus sciuri assessed as intermediate resistant isolates after 24 hrs by broth microdilution method
Staphylococcus simulans [24] = experiment: Antimicrobial activity against methicillin-resistant coagulase-negative Staphylococcus simulans after 24 hrs by broth microdilution method; outline: as §1
Mammaliicoccus sciuri [25] = experiment: Antimicrobial activity against methicillin-susceptible coagulase-negative Staphylococcus sciuri assessed as susceptible isolates after 24 hrs by broth microdilution method
Outline: (§3)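 Clinical isolates from blood, body fluids, pus, sputum or genital secretions, identified conventionally or by Vitek, were tested alongside ATCC 29213 and ATCC 12228 controls. CLSI M7-A6 broth microdilution in Mueller-Hinton broth used twofold dilutions from a 10% DMSO solution and 5 × 10^5 CFU/ml inoculum. Drug-free and uninoculated wells served as controls; incubation was aerobic at 37°C for 24 h. MIC was the lowest concentration with no visible growth.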

Staphylococcus aureus [26] = experiment: Antimicrobial activity against methicillin-susceptible Staphylococcus aureus assessed as intermediate resistant isolates after 24 hrs by broth microdilution method
[27] = tested on: Staphylococcus haemolyticus; experiment: Antimicrobial activity against methicillin-susceptible coagulase-negative Staphylococcus haemolyticus assessed as resistant isolates after 24 hrs by broth microdilution method
Staphylococcus hominis [28] = experiment: Antimicrobial activity against methicillin-resistant coagulase-negative Staphylococcus hominis assessed as intermediate resistant isolates after 24 hrs by broth microdilution method
[29] = tested on: Staphylococcus epidermidis; experiment: Bactericidal activity against methicillin-susceptible coagulase-negative Staphylococcus epidermidis after 24 hrs by plate counting method; outline: as §2
Staphylococcus aureus [30] = experiment: Antimicrobial activity against methicillin-resistant Staphylococcus aureus assessed as intermediate resistant isolates after 24 hrs by broth microdilution method
Staphylococcus hominis [31] = experiment: Bactericidal activity against methicillin-susceptible coagulase-negative Staphylococcus hominis after 24 hrs by plate counting method; outline: as §2
Staphylococcus simulans [32] = experiment: Antimicrobial activity against methicillin-susceptible coagulase-negative Staphylococcus simulans assessed as susceptible isolates after 24 hrs by broth microdilution method; outline: as §3
Mammaliicoccus sciuri [33] = experiment: Antimicrobial activity against methicillin-resistant coagulase-negative Staphylococcus sciuri after 24 hrs by broth microdilution method; outline: as §1
Staphylococcus hominis [34] = experiment: Antimicrobial activity against methicillin-susceptible coagulase-negative Staphylococcus hominis after 24 hrs by broth microdilution method; outline: as §1
[35] = tested on: Staphylococcus haemolyticus; experiment: Antimicrobial activity against methicillin-resistant coagulase-negative Staphylococcus haemolyticus assessed as susceptible isolates after 24 hrs by broth microdilution method
Staphylococcus simulans [36] = experiment: Antimicrobial activity against methicillin-resistant coagulase-negative Staphylococcus simulans assessed as intermediate resistant isolates after 24 hrs by broth microdilution method
[37] = Staphylococcus haemolyticus, 24 h

SMILES: CC[C@H]1OC(=O)[C@H](C)[C@@H](O[C@H]2C[C@@](C)(OC)[C@@H](O)[C@H](C)O2)[C@H](C)[C@@H](O[C@@H]2O[C@H](C)C[C@H](N(C)C)[C@H]2O)[C@](C)(O)C[C@@H](C)C(=O)[C@H](C)[C@@H](O)[C@]1(C)O [ERYTHROMYCIN]
- Activity (Staphylococcus hominis [1]): 74%
- Activity (Mammaliicoccus sciuri [2]): 27%
- MIC [3]: 0.5 µg/mL (≈ 0.681 µM)
- MIC50 [3]: 0.5 µg/mL (≈ 0.681 µM)
- MIC90 [3]: 16 µg/mL (≈ 21.8 µM)
- Activity (Staphylococcus simulans [4]): 27%
- MBC50 [5]: 2 µg/mL (≈ 2.73 µM)
- MBC [5, 37]: 1 µg/mL (≈ 1.36 µM)
- MBC50 [6]: 32 µg/mL (≈ 43.6 µM)
- MBC [6, 37]: 1 µg/mL (≈ 1.36 µM)
- MIC (Staphylococcus simulans [7]): 0.5 µg/mL (≈ 0.681 µM)
- MIC50 (Staphylococcus simulans [7]): 0.5 µg/mL (≈ 0.681 µM)
- MIC90 (Staphylococcus simulans [7]): 16 µg/mL (≈ 21.8 µM)
- Activity [8]: 74%
- Activity [9]: 50%
- MIC50 [10]: 16 µg/mL (≈ 21.8 µM)
- MIC90 [10]: 32 µg/mL (≈ 43.6 µM)
- MBC50 (Mammaliicoccus sciuri [11]): 2 µg/mL (≈ 2.73 µM)
- MBC (Mammaliicoccus sciuri [11]; Mammaliicoccus sciuri, 24 h): 1 µg/mL (≈ 1.36 µM)
- MIC [12]: 0.5 µg/mL (≈ 0.681 µM)
- MIC50 [12]: 0.5 µg/mL (≈ 0.681 µM)
- MIC90 [12]: 16 µg/mL (≈ 21.8 µM)
- Activity (Staphylococcus simulans [13]): 15%
- Activity (Staphylococcus hominis [14]): 11%
- Activity (Staphylococcus aureus [15]): 40%
- Activity (Staphylococcus hominis [16]): 50%
- Activity (Staphylococcus simulans [17]): 74%
- Activity [18]: 74%
- Activity (Staphylococcus hominis [19]): 23%
- Activity [20]: 15%
- Activity [21]: 15%
- MIC (Staphylococcus aureus [22]): 0.5 µg/mL (≈ 0.681 µM)
- MIC50 (Staphylococcus aureus [22]): 0.5 µg/mL (≈ 0.681 µM)
- MIC90 (Staphylococcus aureus [22]): 32 µg/mL (≈ 43.6 µM)
- Activity (Mammaliicoccus sciuri [23]): 15%
- MIC50 (Staphylococcus simulans [24]): 16 µg/mL (≈ 21.8 µM)
- MIC90 (Staphylococcus simulans [24]): 32 µg/mL (≈ 43.6 µM)
- Activity (Mammaliicoccus sciuri [25]): 50%
- Activity (Staphylococcus aureus [26]): 4%
- Activity [27]: 27%
- Activity (Staphylococcus hominis [28]): 15%
- MBC50 [29]: 2 µg/mL (≈ 2.73 µM)
- MBC ([29]; Staphylococcus epidermidis, 24 h): 1 µg/mL (≈ 1.36 µM)
- Activity (Staphylococcus aureus [30]): 0%
- MBC50 (Staphylococcus hominis [31]): 2 µg/mL (≈ 2.73 µM)
- MBC (Staphylococcus hominis [31]; Staphylococcus hominis, 24 h): 1 µg/mL (≈ 1.36 µM)
- Activity (Staphylococcus simulans [32]): 50%
- MIC50 (Mammaliicoccus sciuri [33]): 16 µg/mL (≈ 21.8 µM)
- MIC90 (Mammaliicoccus sciuri [33]): 32 µg/mL (≈ 43.6 µM)
- MIC (Staphylococcus hominis [34]): 0.5 µg/mL (≈ 0.681 µM)
- MIC50 (Staphylococcus hominis [34]): 0.5 µg/mL (≈ 0.681 µM)
- MIC90 (Staphylococcus hominis [34]): 16 µg/mL (≈ 21.8 µM)
- Activity [35]: 11%
- Activity (Staphylococcus simulans [36]): 15%
